{
  "source": "paper PMC4680848",
  "about": "(Structure (London, England : 1993), 2015)",
  "molecules": {"B1": {"name": "DnaJ: an Hsp40 co-chaperone for DnaK and founding representative of the class I Hsp40s (protein)", "chain": "MAKQDYYEILGVSKTAEEREIRKAYKRLAMKYHPDRNQGDKEAEAKFKEIKEAYEVLTDSQKRAAYDQYGHAAFEQGGMGGGGFGGGADFSDIFGDVFGDIFGGGRGRQRAARGADLRYNMELTLEEAVRGVTKEIRIPTLEECDVCHGSGAKPGTQPQTCPTCHGSGQVQMRQGFFAVQQTCPHCQGRGTLIKDPCNKCHGHGRVERSKTLSVKIPAGVDTGDRIRLAGEGEAGEHGAPAGDLYVQVQVKQHPIFEREGNNLYCEVPINFAMAALGGEIEVPTLDGRVKLKVPGETQTGKLFRMRGKGVKSVRGGAQGDLLCRVVVETPVGLNERQKQLLQELQESFGGPTGEHNSPRSKSFFDGVKKFFDDLTR"}, "B2": {"name": "ERdj3: an abundant class I Hsp40 in ER, proposed to be an Hsp40 for BiP (protein)", "chain": "GRDFYKILGVPRSASIKDIKKAYRKLALQLHPDRNPDDPQAQEKFQDLGAAYEVLSDSEKRKQYDTYGEEGLKDGHQSSHGDIFSHFFGDFGFMFGGTPRQQDRNIPRGSDIIVDLEVTLEEVYAGNFVEVVRNKPVARQAPGKRKCNCRQEMRTTQLGPGRFQMTQEVVCDECPNVKLVNEERTLEVEIEPGVRDGMEYPFIGEGEPHVDGEPGDLRFRIKVVKHPIFERRGDDLYTNVTISLVESLVGFEMDITHLDGHKVHISRDKITRPGAKLWKKGEGLPNFDNNNIKGSLIITFDVDFPKEQLTEEAREGIKQLLKQGSVQKVYNGLQGY"}},
  "key": {"[1]": {"target": "F-NR peptide (labelled NR peptide, sequence NRLLLTG)", "experiment": "fluorescence polarisation"}, "human BiP [2]": {"target": "T1, human BiP (Homo sapiens, UniProt P11021)", "T1 sequence (P11021 19-654)": "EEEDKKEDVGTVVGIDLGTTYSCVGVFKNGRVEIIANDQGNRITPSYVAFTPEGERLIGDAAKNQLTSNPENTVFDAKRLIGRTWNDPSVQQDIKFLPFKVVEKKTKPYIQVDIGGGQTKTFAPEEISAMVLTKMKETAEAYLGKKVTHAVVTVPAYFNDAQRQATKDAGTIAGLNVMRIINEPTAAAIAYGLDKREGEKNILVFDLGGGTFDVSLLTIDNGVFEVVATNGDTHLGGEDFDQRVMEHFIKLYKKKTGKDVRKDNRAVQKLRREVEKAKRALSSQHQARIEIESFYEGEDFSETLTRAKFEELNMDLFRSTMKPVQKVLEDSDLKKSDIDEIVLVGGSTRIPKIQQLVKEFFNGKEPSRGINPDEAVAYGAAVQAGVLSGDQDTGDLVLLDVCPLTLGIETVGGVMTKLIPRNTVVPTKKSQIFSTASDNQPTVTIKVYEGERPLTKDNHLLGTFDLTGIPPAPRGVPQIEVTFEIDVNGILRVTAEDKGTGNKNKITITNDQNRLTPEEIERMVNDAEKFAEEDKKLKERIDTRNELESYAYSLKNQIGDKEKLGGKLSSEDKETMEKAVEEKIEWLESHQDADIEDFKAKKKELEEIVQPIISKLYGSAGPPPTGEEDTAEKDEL", "experiment": "Fluorescence polarization NR peptide binding affinity", "details": "WT BiP", "summary_of_the_method": "(§1)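 Human BiP proteins (wild type or variant) were made as Smt3 fusions in E. coli BL21(DE3)Gold. They were purified on HisTrap, cut with Ulp1, run over a second HisTrap, then HiTrap Q and Superdex 200, and stored in 5 mM Hepes-KOH pH7.5, 10 mM KCl. Binding of NR peptide (NRLLLTG) was read by fluorescence polarization across serial protein dilutions. Kd was fitted from binding curves; standard errors come from at least 6 assays on more than two protein purifications.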"}, "BiP R532E": {"target": "BiP R532E (Homo sapiens, UniProt P11021, R532E)", "sequence (P11021 19-654 R532E)": "as the sequence (P11021 19-654) above, with R514E counted along it", "experiment": "Fluorescence anisotropy NR peptide binding affinity", "details": "WT BiP as control", "summary_of_the_method": "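BiP wild type and mutants were expressed in E. coli BL21(DE3)Gold as Smt3 fusions. Purification was by HisTrap, Ulp1 tag removal, a second HisTrap, HiTrap Q and Superdex 200. Fluorescence polarization/anisotropy binding of NR peptide (NRLLLTG) was measured with serial dilutions of protein, in the presence of ADP or ATP. Kd was calculated from the binding data.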"}, "BiP-PP (G486P/G493P) [3]": {"target": "T2, BiP-PP (G486P/G493P) (Homo sapiens, UniProt P11021, G486P/G493P)", "T2 sequence (P11021 25-654 G486P/G493P limits assumed)": "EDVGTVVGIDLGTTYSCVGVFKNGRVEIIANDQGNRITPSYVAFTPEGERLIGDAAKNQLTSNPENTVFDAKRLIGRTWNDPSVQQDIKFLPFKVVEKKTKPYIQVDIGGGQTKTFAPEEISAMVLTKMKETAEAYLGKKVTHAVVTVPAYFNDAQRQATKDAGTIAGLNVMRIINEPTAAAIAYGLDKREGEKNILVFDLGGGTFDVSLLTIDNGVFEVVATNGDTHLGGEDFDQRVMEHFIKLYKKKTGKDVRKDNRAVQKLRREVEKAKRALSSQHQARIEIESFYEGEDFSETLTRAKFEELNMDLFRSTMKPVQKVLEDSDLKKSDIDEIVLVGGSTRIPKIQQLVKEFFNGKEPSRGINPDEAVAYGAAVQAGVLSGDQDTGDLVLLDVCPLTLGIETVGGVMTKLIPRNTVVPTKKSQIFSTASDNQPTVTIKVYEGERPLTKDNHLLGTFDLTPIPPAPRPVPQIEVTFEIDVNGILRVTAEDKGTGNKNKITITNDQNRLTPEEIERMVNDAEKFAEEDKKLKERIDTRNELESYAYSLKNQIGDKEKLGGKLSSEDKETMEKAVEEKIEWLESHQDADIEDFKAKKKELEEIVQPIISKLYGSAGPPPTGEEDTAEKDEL", "experiment": "Fluorescence anisotropy peptide substrate binding kinetics", "details": "F-NR peptide"}, "BiP-PP": {"test_system": "BiP-PP", "experiment": "Single-turnover ATPase assay", "type": "biochemical, human", "details": "single turn-over"}, "isolated SBD of BiP": {"test_system": "isolated SBD of BiP", "experiment": "Fluorescence polarization NR peptide binding affinity", "design": "species or system human", "details": "isolated SBD vs full-length BiP", "summary_of_the_method": "as §1"}, "BiP SBD-Tev-NR": {"test_system": "BiP SBD-Tev-NR", "experiment": "Fluorescence polarization NR peptide binding", "design": "species or system human", "details": "SBD with covalently linked NR peptide; WT BiP SBD as positive control", "summary_of_the_method": "as §1"}, "BiP-L3,4′": {"test_system": "BiP-L3,4′", "experiment": "Fluorescence polarization NR peptide binding", "design": "species or system human", "details": "L3,4′ modification (TASDNQP→VGG); WT BiP as positive control", "summary_of_the_method": "as §1"}, "BiP-T229A": {"test_system": "BiP-T229A", "experiment": "Fluorescence polarization NR peptide binding", "design": "species or system human", "details": "effect of ATP, WT BiP as positive control", "summary_of_the_method": "as §1"}, "BiP-PP (G486P/G493P) [4]": {"target": "T2, BiP-PP (G486P/G493P)", "experiment": "Fluorescence polarization peptide binding affinity"}, "human BiP [5]": {"target": "T1, human BiP", "experiment": "Fluorescence anisotropy peptide substrate binding kinetics"}, "BiP [6]": {"test_system": "BiP", "experiment": "Single-turnover ATPase assay", "type": "biochemical, human"}, "[7]": {"test_system": "DnaK-PP (DnaK-G461P/G468P)", "experiment": "Single-turnover ATPase assay", "type": "biochemical, E. coli"}, "BiP [8]": {"test_system": "BiP", "details": "ref Marcinowski et al., 2011; cited from earlier work"}, "[9]": {"target": "T3, BiP SBD-L3,4′ (residues 418-636), the SBD part of SBD-L3,4′-Tev-NR (human, UniProt P11021 418-636, L3,4′ (TASDNQP→VGG))", "T3 sequence (looked up)": "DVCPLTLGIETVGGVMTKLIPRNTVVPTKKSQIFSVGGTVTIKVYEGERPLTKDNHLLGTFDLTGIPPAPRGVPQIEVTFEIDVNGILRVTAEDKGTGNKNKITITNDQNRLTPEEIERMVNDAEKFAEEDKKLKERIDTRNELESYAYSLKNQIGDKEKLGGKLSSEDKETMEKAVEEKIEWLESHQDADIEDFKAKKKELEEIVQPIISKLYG", "experiment": "crystal structure"}},
  "note": "Entries after “also recorded” stand apart in the source; their conditions may differ.",
  "data": [
    {"molecule": "human BiP (binding immunoglobulin protein), wild type (from UniProt P11021 19-654) (natural protein)", "values": [
      {"measurement": "Kd relative to that of DnaK", "setting": "[1]", "result": 2, "unit": "times lower"}
    ]},
    {"molecule": "NRLLLTG [NR peptide]", "values": [
      {"measurement": "binding affinity in the presence of ADP", "setting": "human BiP [2]; +ADP", "result": "binding affinity is high"},
      {"measurement": "affinity for NR peptide in the presence of ATP", "setting": "human BiP [2]; +ATP", "result": "drastically reduced the affinity"},
      {"measurement": "NR peptide binding", "setting": "human BiP [2]; fluorescence polarization, serial dilutions of BiP", "result": "binds NR peptide through its SBD and in an ATP-sensitive manner; also recorded: good affinity"},
      {"measurement": "affinity for NR peptide in the presence of ADP", "setting": "BiP R532E; +ADP", "result": "normal affinity"},
      {"measurement": "affinity for NR peptide in the presence of ATP", "setting": "BiP R532E; +ATP", "result": "higher than that of WT BiP"},
      {"measurement": "binding kinetics in the presence of ADP", "setting": "BiP-PP (G486P/G493P) [3]", "result": "fast binding kinetics"},
      {"measurement": "stimulation of ATPase activity by NR peptide", "setting": "BiP-PP", "result": "failed to stimulate the ATPase activity; also recorded: little appreciable stimulation"},
      {"measurement": "affinity of isolated SBD for NR peptide", "setting": "isolated SBD of BiP", "result": "affinity comparable to full-length BiP"},
      {"measurement": "binding of free NR peptide", "setting": "BiP SBD-Tev-NR", "result": "Neither BiP SBD-Tev–NR nor SBD-L3,4′-Tev-NR showed appreciable binding; also recorded: completely blocks the binding of free NR peptide"},
      {"measurement": "affinity for NR peptide / NR peptide binding", "setting": "BiP-L3,4′", "result": "drastically compromised the NR peptide binding; also recorded: drastically reduced affinity"},
      {"measurement": "NR peptide binding / affinity, ATP sensitivity", "setting": "BiP-T229A", "result": "binds NR peptide in an ATP-sensitive manner like that of WT BiP; also recorded: significantly reduced affinity for NR peptide in the presence of ATP"},
      {"measurement": "affinity for NR peptide in the presence of ADP", "setting": "BiP-PP (G486P/G493P) [4]", "result": "reduced affinity"},
      {"measurement": "binding kinetics, both on and off rates, relative to DnaK", "setting": "human BiP [5]; BiP vs DnaK, Fig. S1a,b", "result": "much slower than those of DnaK"},
      {"measurement": "binding kinetics in the presence of ADP", "setting": "human BiP [5]; WT BiP, +ADP, F-NR peptide", "result": "binding kinetics are slow"},
      {"measurement": "binding kinetics in the presence of ATP", "setting": "human BiP [5]; WT BiP, +ATP, F-NR peptide", "result": "fast binding kinetics"}
    ]},
    {"molecule": "B1", "values": [
      {"measurement": "stimulation of ATPase activity by DnaJ", "setting": "BiP [6]; compared with ERdj3", "result": "stimulated BiP although to less extend as ERdj3"},
      {"measurement": "fold of stimulation of ATPase rate by DnaJ", "setting": "DnaK; DnaJ at 0.4 μM, intrinsic ATPase activity set as 1", "result": "~60", "unit": "fold"},
      {"measurement": "stimulation of ATPase rate by DnaJ relative to WT DnaK", "setting": "[7]; DnaK-PP vs WT DnaK", "result": "about two thirds of that of WT"},
      {"measurement": "stimulation of ATPase activity by DnaJ", "setting": "[7]; DnaK-PP, single turn-over", "result": "significant stimulation; also recorded: stimulates the ATPase rate of DnaK-PP drastically; also recorded: stimulated DnaK-PP significantly"},
      {"measurement": "stimulation of ATPase activity by DnaJ", "setting": "BiP-PP", "result": "Neither ERdj3 (d) nor DnaJ (f) showed appreciable stimulation; also recorded: failed to stimulate BiP-PP appreciably"}
    ]},
    {"molecule": "B2", "values": [
      {"measurement": "fold of stimulation of ATPase activity by ERdj3", "setting": "BiP [6]; ERdj3 at 4 μM, intrinsic ATPase activity set as 1", "result": "more than 20 fold"},
      {"measurement": "stimulation of ATPase activity by ERdj3", "setting": "DnaK; single turn-over", "result": "stimulated DnaK’s ATPase activity robustly"},
      {"measurement": "stimulation of ATPase activity by ERdj3", "setting": "[7]; DnaK-PP, single turn-over", "result": "significant stimulation; also recorded: significant stimulation on DnaK-PP although to less extend than that of DnaJ; also recorded: stimulated DnaK-PP significantly"},
      {"measurement": "stimulation of ATPase activity by ERdj3", "setting": "BiP-PP", "result": "Neither ERdj3 (d) nor DnaJ (f) showed appreciable stimulation; also recorded: failed to show any appreciable stimulation"},
      {"measurement": "interaction of ERdj3 with BiP in the presence of ADP", "setting": "BiP [8]", "result": "significant interaction with BiP in the presence of ADP"}
    ]},
    {"molecule": "NRLLLTG", "note": "[NR peptide (sequence NRLLLTG), unlabelled]", "values": [
      {"measurement": "binding result", "setting": "[9]", "result": "binds"}
    ]}
  ]
}
